# tolC growth inh: E. coli tolC mutant growth inhibition | E. coli BW25113 tolC mutant growth, OD615 | growth inhibition, % at 10 µM (by protocol) | 2.2% of 65,000 active;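 active = growth inhibition at or above a cutoff equal to the mean over every tested compound plus 3 SD, cut at about 60% in these data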;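 note: growth measured after 20 h incubation at 37 °C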
#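 test system = E. coli BW25113 ΔtolC::kan bacteria | medium = LB with kanamycin 50 µg/mL | signal = OD at 615 nm | schedule = 37 °C, 20 h exposure | evaluation = % inhibition of E. coli growth | compound dosing = one dose of 10 µM final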
# PostGolgi ctrl: inhibits growth of the yeast control strain. 5% of 98,000 active. inhibition, % at 10 µM. AID 738. efflux-deficient yeast background strain, growth absorbance A615, 16 h
# PostGolgi yeast: growth inhibition of a yeast mutant, post-Golgi transport screen; 0.9% of 98,000 active; AID 739; post-Golgi transport phenotypic cell assay; inhibition, % at 10 µM;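 note: yeast cells grown in 1536-well plates; yeast grown about 18 h at 30C before absorbance read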
# Ecoli WT expand: growth inhibitors of E. coli BW25113 wild type. OD600 absorbance. growth inhibition, % at 100 µM. 0.15% of 98,000 active. AID 710;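 active = growth inhibition above about 50% at one test dose, limit read from the data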;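 note: growth measured after 20 h incubation at 37 °C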
# PLAP act: activates human placental alkaline phosphatase | activation fold at 20 µM | 1.2% of 96,000 active | purified PLAP enzyme, luminescent substrate read-out; active compounds read high; in the data active = activation fold above about 2
# Target sequence (P05187 whole entry, looked up): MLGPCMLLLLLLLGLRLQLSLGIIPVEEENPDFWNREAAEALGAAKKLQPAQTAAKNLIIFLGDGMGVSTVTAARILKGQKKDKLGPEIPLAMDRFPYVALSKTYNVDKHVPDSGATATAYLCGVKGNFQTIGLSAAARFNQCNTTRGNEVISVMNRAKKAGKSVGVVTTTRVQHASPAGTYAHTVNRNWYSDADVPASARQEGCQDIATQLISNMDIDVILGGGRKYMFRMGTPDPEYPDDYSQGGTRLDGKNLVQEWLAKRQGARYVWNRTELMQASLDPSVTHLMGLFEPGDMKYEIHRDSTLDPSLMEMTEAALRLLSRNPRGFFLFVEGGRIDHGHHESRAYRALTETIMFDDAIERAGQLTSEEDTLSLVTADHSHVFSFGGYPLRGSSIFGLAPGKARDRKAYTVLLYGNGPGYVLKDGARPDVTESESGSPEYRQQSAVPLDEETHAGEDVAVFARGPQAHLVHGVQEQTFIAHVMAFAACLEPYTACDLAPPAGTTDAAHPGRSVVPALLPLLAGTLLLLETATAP
# A number is an active result; – = inactive; · = not tested or not shown. Only some compounds are listed: those with a hit (about 7.2% of all), similar ones and a draw of the others. Cut-off read from the data, not from the text of the source, unless noted: active = inhibition above about 30%; inactive = the rest.
SMILES,tolC growth inh,PostGolgi ctrl,PostGolgi yeast,Ecoli WT expand,PLAP act
CCOc1ccc2nc(NC(=O)C3CCCN(S(=O)(=O)c4cccs4)C3)sc2c1 (stereo not drawn),63,48,75,–,–
CCOc1ccc(Cl)cc1S(=O)(=O)n1cnc2cc(C)c(C)cc21,·,40,–,–,–
Nc1nc(SCC(=O)N2N=C3/C(=C/c4ccco4)CCCC3C2c2ccco2)n[nH]1 (stereo not drawn),·,–,–,–,2.1
Cc1cccc(C)c1NC(=S)NC(=O)CCc1ccccc1,·,–,–,–,–
COC(=O)c1nn(-c2ccccc2)nc1-c1nn(-c2ccccc2)nc1C(=O)OC,·,77,36,–,–
O=c1c(-c2nc3ccccc3o2)c2oc3ccccc3n2c2ccccc12,98,–,–,–,–
Cc1ccccc1N1C(=O)C(Cl)=C(N2CCN(c3ccccc3)CC2)C1=O,–,38,–,–,–
CCc1cc2c(=O)c(-c3nc4ccccc4[nH]3)coc2cc1OC(=O)N1CCOCC1,–,–,31.4,–,–
CCc1ccc(NC(=O)CC2C(=O)Nc3c2c(=O)n(C)c(=O)n3C)cc1 (stereo not drawn),·,–,–,–,–
O=C(NC1CCCCC1)C(c1ccco1)N(Cc1cccnc1)C(=O)C1COc2ccccc2O1 (stereo not drawn),–,30.1,–,–,–
Cc1ccccc1CSc1nccn1-c1ccccc1,·,–,–,–,–
CC1CCN(C(=O)CCCNC(=O)Cn2cnc3sc4c(c3c2=O)CCCC4)CC1,·,–,–,–,–
[O-][N+]1=c2ccc(Nc3ccccc3)cc2=NC12CCCCC2,90,–,–,–,–
CCn1c(=O)c2ccccc2n2c(SCC(=O)NCc3cccs3)nnc12,–,–,–,–,–
Cc1cccc(OCC(=O)Nc2ccc(N3CCN(C(=O)c4ccco4)CC3)cc2)c1,·,–,–,–,–
Cc1ccc(-n2ncc3c(NCc4cccnc4)ncnc32)c(C)c1,–,·,·,·,·
Cc1c(-c2nc(N)nc(Nc3ccccc3)n2)oc2ccccc12,98,78,33,–,–
O=C(Nc1ccccc1)N(C1=NCCC1)c1ccc(OC(F)F)cc1,–,–,–,–,–
Cc1cc(C)n(C(=O)c2ccc(C)c(S(=O)(=O)N3CCCC3)c2)n1,–,32,–,–,–
O=C(O)c1cccnc1Oc1ccccc1,–,–,–,–,·
O=C(CSc1cccc[n+]1[O-])c1cc2ccccc2o1,–,–,–,97,–
Cc1cc(C)nc(NN2C(=O)/C(=C/c3ccc(O)cc3)SC2=S)n1,·,–,–,–,–
C/C(=C\C(=O)Nc1nccs1)c1ccccc1,–,–,–,–,–
O=c1[nH]c2ccccc2n1CCC1CCCCC1,·,49,–,–,–
CCOc1cccc(SCc2noc(C(=O)NCC3CCCO3)c2C(=O)O)c1 (stereo not drawn),·,–,–,–,–
SMILES,tolC growth inh,PostGolgi ctrl,PostGolgi yeast,Ecoli WT expand,PLAP act
CCOC(=O)c1ccc(-n2c(C)nc3ccccc3c2=O)cc1,–,–,–,–,–
COc1ccc(Cl)cc1N(CC(=O)Nc1ccc2c(c1)OCCO2)S(C)(=O)=O,–,–,–,–,–
OCCSc1nc2ccccc2n1CCOc1ccccc1,·,–,–,–,–
Cn1c(=O)[nH]c(=O)c2c1nc(Br)n2CCSc1ncccn1,–,35.5,–,–,·
CCc1ccc(C(=O)N2CCC(c3nc4ccccc4s3)CC2)cc1,·,36.8,–,–,–
Nc1c(C(O)(C(F)(F)F)C(F)(F)F)ccc2ccccc12,–,–,–,–,·
CC(C)n1c(C(=O)OCC(=O)NCc2ccc3c(c2)OCO3)cc2sccc21,–,37,–,–,–
Cc1ccc2nc(SCc3nnc(-c4ccccc4Br)o3)[nH]c2c1,·,–,–,–,–
Cc1ccc(-c2nc3cccnc3s2)cc1NS(=O)(=O)c1ccc2c(c1)OCCO2,·,97.7,85.5,–,–
Cc1c(NC(=O)COC(=O)C(c2ccc(Cl)cc2)C(C)C)c(=O)n(-c2ccccc2)n1C (stereo not drawn),·,–,–,–,–
Cn1c(/C(C#N)=C(\O)CN2CCN(Cc3ccccc3)CC2)nc2ccccc21,–,–,–,–,2.5
CCN(CC)S(=O)(=O)c1cccc(-c2nnc(SCC#N)n2Cc2ccccc2)c1,–,33.1,–,–,–
Cc1ccc(C)c(-c2nn(-c3cc(N4CCN(CCO)CC4)ccc3[N+](=O)[O-])c(=O)c3ccccc23)c1,·,48,–,–,–
CCN(CC(=O)Nc1c(C(=O)OC)[nH]c2ccc(C)cc12)c1ccc2c(c1)OCO2,–,52.8,–,–,–
CN(C)S(=O)(=O)c1ccc(NC(=O)c2c(F)cccc2Cl)cc1,·,–,–,–,–
NC(=S)NNc1cc(Cl)cc(Cl)c1,·,–,–,–,–
COc1cc(C(Nc2ccccn2)c2ccc3ccc(C)nc3c2O)cc(OC)c1O (stereo not drawn),–,–,–,–,2
CC(C)(C)NC(=O)c1ccc2c(c1)N(CC(=O)N1CCN(c3ccc(F)cc3)CC1)C(=O)C(C)(C)O2,–,–,–,–,–
Cc1cc(C)nc(SCC(=O)Nc2ccc(Br)cn2)n1,–,–,–,–,–
COc1ccc(-c2nn(CC(=O)Nc3ccc(Cl)c(Cl)c3)c(=O)c3ccccc23)cc1,·,32.2,–,–,–
Nc1ccc(C(=O)N/N=C2\CCCc3c2[nH]c2ccccc32)cc1,·,44,–,–,–
C/C=C/Cn1c(SC)nc2c1c(=O)[nH]c(=O)n2C,–,–,–,–,–
O=C(NCc1ccccc1)c1ccc(OC2CSC2)cc1,–,32,–,–,–
Cc1cccc(-n2c(C)cc(/C=N/n3cnnc3)c2C)c1,·,–,–,–,–
CCOCCn1c(SCc2cccc(C)c2)nc2c1c(=O)[nH]c(=O)n2C,–,41.5,–,–,–
SMILES,tolC growth inh,PostGolgi ctrl,PostGolgi yeast,Ecoli WT expand,PLAP act
CC(C)c1ccc(/C=C/C(=O)NC2=NCCS2)cc1,·,33.5,–,–,–
CCCCn1c(NC(C)=O)c(C#N)c2nc3ccccc3nc21,–,–,–,–,–
COc1cc(NC(=O)C2CCCCC2)c(OC)cc1NC(=O)CCC(=O)NCc1ccco1,–,–,–,–,–
COc1ccc(C)cc1S(=O)(=O)N1CCC(C)CC1,–,42,–,–,–
Clc1ccc(Cn2ncc3c(N4CCCCC4)ncnc32)c(Cl)c1,73,–,–,–,–
O=C(Nc1ccn(Cc2ccc(Cl)cc2)n1)c1ccc2c(c1)OCO2,62.7,–,–,–,–
O=C(NCc1ccc(N2CCCC2=O)cc1)Nc1cccc(Cl)c1,–,–,–,–,–
C/C(Cl)=C\Cn1c(N2CCCCCC2)nc2c1c(=O)n(C)c(=O)n2C,–,–,–,–,–
COc1ccccc1NC(=O)CSc1ncn(-c2ccccc2)n1,·,–,–,–,–
O=C(NC1CCN(C(=O)N2c3ccccc3Sc3ccccc32)CC1)c1ccccc1Cl,·,43,–,–,–
CCOC(=O)c1c(NC(=O)CSc2nnc(CNC(=O)c3ccco3)n2C)sc2c1CCC2,–,–,–,–,–
O=C(CSc1nc(-c2ccccc2)c(-c2ccccc2)[nH]1)Nc1nccs1,·,–,–,–,–
CCCCc1c(C)c2cc(C)ccc2[nH]c1=O,·,33.5,–,–,–
O=C(NS(=O)(=O)c1ccc2c(c1)OCCO2)c1ccccc1,–,–,–,–,–

# High-throughput results (PubChem)
